Experimental data as given in ChEMBL document CHEMBL4024751, “Hit-to-Lead Optimization and Discovery of 5-((5-([1,1'-Biphenyl]-4-yl)-6-chloro-1H-benzo[d]imidazol-2-yl)oxy)-2-methylbenzoic Acid (MK-3903): A Novel Class of Benzimidazole-Based Activators of AMP-Activated Protein Kinase” (J Med Chem, 2017).
pEC50: −log10 of the molar value.

Assays:
[1] = biological target: AMPK alpha2/beta1/gamma1 (Homo sapiens, UniProt P54619+P54646+Q9Y478); assay: (§1) Agonist activity at human recombinant phosphorylated AMPK complex 7 alpha2/beta1/gamma1 expressed in baculovirus infected Sf21 cells assessed as phosphorylation of 5-FAM-labeled SAMS substrate preincubated for 30 mins in presence of AMPK activator followed by substrate addition measured after 60 mins
Chain of AMPK alpha2/beta1/gamma1 (P54646 whole entry): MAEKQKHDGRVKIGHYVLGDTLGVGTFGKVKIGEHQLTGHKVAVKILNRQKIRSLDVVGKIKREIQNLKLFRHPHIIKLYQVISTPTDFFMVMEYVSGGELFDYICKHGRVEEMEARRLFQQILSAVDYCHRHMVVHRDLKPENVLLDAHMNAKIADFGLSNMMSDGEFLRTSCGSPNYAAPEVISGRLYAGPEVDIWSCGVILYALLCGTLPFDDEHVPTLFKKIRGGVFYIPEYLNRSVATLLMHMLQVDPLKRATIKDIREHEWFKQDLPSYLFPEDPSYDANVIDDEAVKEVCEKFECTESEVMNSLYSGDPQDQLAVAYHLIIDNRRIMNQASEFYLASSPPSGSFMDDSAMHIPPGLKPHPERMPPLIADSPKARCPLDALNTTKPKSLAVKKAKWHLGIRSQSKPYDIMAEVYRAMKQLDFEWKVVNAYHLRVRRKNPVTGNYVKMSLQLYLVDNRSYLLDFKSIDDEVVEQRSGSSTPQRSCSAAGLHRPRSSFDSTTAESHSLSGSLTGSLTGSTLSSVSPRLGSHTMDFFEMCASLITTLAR
Chain of AMPK alpha2/beta1/gamma1 (P54619 whole entry): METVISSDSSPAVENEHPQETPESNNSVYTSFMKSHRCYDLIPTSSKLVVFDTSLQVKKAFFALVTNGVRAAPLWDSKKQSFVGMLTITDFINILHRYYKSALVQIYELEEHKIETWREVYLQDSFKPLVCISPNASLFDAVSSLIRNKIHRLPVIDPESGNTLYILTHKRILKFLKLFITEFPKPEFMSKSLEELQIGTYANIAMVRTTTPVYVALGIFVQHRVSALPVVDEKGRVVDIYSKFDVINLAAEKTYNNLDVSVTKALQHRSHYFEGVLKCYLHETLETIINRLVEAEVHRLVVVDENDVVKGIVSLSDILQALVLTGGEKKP
Chain of AMPK alpha2/beta1/gamma1 (Q9Y478 whole entry): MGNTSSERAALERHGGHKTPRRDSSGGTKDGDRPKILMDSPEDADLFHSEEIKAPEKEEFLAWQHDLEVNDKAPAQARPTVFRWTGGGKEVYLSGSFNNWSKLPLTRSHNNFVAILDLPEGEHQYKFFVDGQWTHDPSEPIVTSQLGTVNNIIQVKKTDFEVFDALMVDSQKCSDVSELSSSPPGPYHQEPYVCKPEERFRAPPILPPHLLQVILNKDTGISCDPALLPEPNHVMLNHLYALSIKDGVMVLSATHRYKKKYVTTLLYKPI
Summary of the method: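 Recombinant phosphorylated human AMPK complex; agonist tested as a 10-point titration up to 50 μM (∼2 nM to 50 μM in some series, ∼0.8 nM to 16 μM in others). EC50 is the average of at least two experiments. Percent maximum activation is the highest activation seen over the titration range, or the level at 50 μM.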

[2] = biological target: T1, AMPK alpha2/beta1/gamma1 (Homo sapiens) (UniProt P54646+P54619+Q9Y478); assay: as §1, with “SAMS substrate at 50 uM preincubated for” for “SAMS substrate preincubated for”, “60 mins relative to AMP” for “60 mins”
T1 sequence (P54619 whole entry partner): as the sequence (P54619 whole entry) above
T1 sequence (P54646 whole entry): as the sequence (P54646 whole entry) above
T1 sequence (Q9Y478 2-270 partner limits assumed): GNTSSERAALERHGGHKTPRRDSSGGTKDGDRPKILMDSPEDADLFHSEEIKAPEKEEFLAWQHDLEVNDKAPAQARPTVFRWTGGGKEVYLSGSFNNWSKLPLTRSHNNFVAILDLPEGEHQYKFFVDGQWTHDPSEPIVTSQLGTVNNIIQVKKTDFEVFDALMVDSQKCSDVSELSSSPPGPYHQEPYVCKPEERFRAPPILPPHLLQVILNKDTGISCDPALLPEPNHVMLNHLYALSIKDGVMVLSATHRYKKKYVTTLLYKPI
Summary of the method: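 Activation of pAMPK7 is reported as percent activation at 50 μM, taken from 10-point titrations and averaged over at least two experiments.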

[3] = biological target: T1, AMPK alpha2/beta1/gamma1 (Homo sapiens); assay: as §1, with “SAMS substrate at 0.0008 to 16 uM preincubated for” for “SAMS substrate preincubated for”, “60 mins relative to AMP” for “60 mins”
Summary of the method: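 Recombinant human pAMPK7 was titrated at 10 points over about 0.8 nM to 16 μM. EC50 is the average of at least two experiments. Percent maximum activation is the highest activation seen within that range.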

[4] = Plasma clearance in BCRP knockout mouse by LC-MS/MS analysis; type: ADME
[5] = system: Mus musculus; assay: Dose normalized AUC in BCRP knockout mouse administered through oral gavage by LC-MS/MS analysis; type: ADME; settings: in vivo
[6] = Terminal half life in BCRP knockout mouse by LC-MS/MS analysis; type: ADME; settings: in vivo, read-out: beta t1/2 (converted)
[7] = Volume of distribution at steady state in BCRP knockout mouse by LC-MS/MS analysis; type: ADME; settings: in vivo, read-out: Vdss
[8] = Plasma clearance in C57BL/6 mouse by LC-MS/MS analysis; type: ADME
Summary of the method: (§2)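 C57BL/6 mice were dosed 2 mg/kg IV and 10 mg/kg PO. Reported parameters: plasma clearance, Vdss, terminal t1/2, Cmax, tmax and oral bioavailability F. AUCN is the plasma AUC after PO dosing normalized to dose.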

[9] = system: Mus musculus; assay: In vivo agonist activity at AMPK in C57BL/6 mouse assessed as inhibition of de novo lipogenesis at 30 mg/kg, ip; type: functional; settings: C57BL/6, ip
[10] = Oral bioavailability in C57BL/6 mouse by LC-MS/MS analysis; type: ADME, organism-based; settings: in vivo; summary of the method: as §2
[11] = Terminal half life in C57BL/6 mouse by LC-MS/MS analysis; type: ADME; settings: in vivo, read-out: beta t1/2 (converted); summary of the method: as §2
[12] = Volume of distribution at steady state in C57BL/6 mouse by LC-MS/MS analysis; type: ADME; settings: in vivo, read-out: Vdss; summary of the method: as §2
[13] = system: Mus musculus; assay: In vivo agonist activity at AMPK C57BL/6 mouse assessed as inhibition of de novo lipogenesis at 100 mg/kg, po administered via gavage; type: functional; settings: C57BL/6, po
[14] = biological target: T1, AMPK alpha2/beta1/gamma1 (Homo sapiens); assay: as §1, with “SAMS substrate at 0.002 to 50 uM preincubated for” for “SAMS substrate preincubated for”, “60 mins relative to AMP” for “60 mins”
Summary of the method: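 Recombinant human pAMPK complexes were titrated at 10 points over about 2 nM to 50 μM. EC50 is the average of at least two experiments. %max is the highest activation seen within that range.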

[15] = Apparent permeability of compound in pig LLC-PK1 cells by HPLC analysis; type: ADME, cell-based, Sus scrofa; settings: llc-pk1
Summary of the method: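 LLC-PK1 monolayer on polycarbonate filter. Compound in HBSS added to the apical or basolateral side. Both sides sampled at end of incubation and quantified by HPLC. Papp is the mean of A→B and B→A values.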

[16] = system: Mus musculus; assay: Dose normalized AUC in po dosed C57BL/6 mouse administered via gavage by LC-MS/MS analysis; type: ADME, organism-based; settings: in vivo; summary of the method: as §2
[17] = Oral bioavailability in BCRP knockout mouse by LC-MS/MS analysis; type: ADME, organism-based; settings: in vivo

Compound	pEC50 [1]	%max [2]	further results
O=C(O)CCc1nc2cc(Cl)c(-c3ccc(-c4ccccc4)cc3)cc2[nH]1	5.22	130%	
O=C(O)c1ccc(Sc2nc3cc(Cl)c(Cl)cc3[nH]2)cc1		35%	
O=C(O)CCc1nc2cc(Cl)c(-c3ccccc3)cc2[nH]1	5.10	130%	
COc1ccc2[nH]c(CCC(=O)O)nc2c1		14%	
O=C(O)c1cc(Oc2nc3cc(-c4ccc(-c5ccccc5)cc4)c(Cl)cc3[nH]2)ccc1Cl	7.49		%max [3]: 310%
O=C(O)c1cccc(-c2nc3cc(Cl)c(Cl)cc3[nH]2)c1		10%	
O=C(O)CCc1nc2cc(Cl)c(Br)cc2[nH]1		44%	
O=C(O)CSc1nc2cc(-c3ccc(-c4ccccc4)cc3)c(Cl)cc2[nH]1	6.82		clearance [4]: 2.9 mL/min/kg; AUC/dose [5]: 11.4 µM·kg·h/mg; half-life [6]: 10.8 h; Vd [7]: 2.6 L/kg; clearance [8]: 60 mL/min/kg; inhibition in vivo at 30 mg/kg [9]: 40%; bioavailability [10]: 7%; half-life [11]: 2.8 h; Vd [12]: 6.7 L/kg; inhibition in vivo at 100 mg/kg [13]: 20%; %max [14]: 260%; Papp [15]: Permeable; AUC/dose [16]: 0.05 µM·kg·h/mg; bioavailability [17]: 77%
O=C(O)CSc1nc2cc(Cl)c(Cl)cc2[nH]1	5.40	130%	
Cc1ccc(Oc2nc3cc(C#Cc4ccccc4)c(Cl)cc3[nH]2)cc1C(=O)O	8.15		%max [3]: 240%
O=C(O)c1cccc(Sc2nc3cc(-c4ccc(-c5ccccc5)cc4)c(Cl)cc3[nH]2)c1	6.10		%max [14]: 200%
O=C(O)c1cccc(Oc2nc3cc(-c4ccc(-c5ccccc5)cc4)c(Cl)cc3[nH]2)c1	7.21		%max [3]: 260%
O=C(O)Cc1cccc(Sc2nc3cc(Cl)c(Cl)cc3[nH]2)c1	5.54	140%	
O=C(O)c1cccc(Sc2nc3cc(Cl)c(Cl)cc3[nH]2)c1	5.13	150%	
O=C(O)c1cccc(Sc2nc3cc(-c4ccc(-c5ccccc5O)cc4)c(Cl)cc3[nH]2)c1	7.54		%max [14]: 100%
Cc1ccc(Oc2nc3cc(-c4ccc(-c5ccccc5O)cc4)c(Cl)cc3[nH]2)cc1C(=O)O	8.52		%max [3]: 230%
O=C(O)CSc1nc2cc(C#Cc3ccccc3)c(Cl)cc2[nH]1	6.70		%max [14]: 320%
O=C(O)CCc1nc2ccccc2[nH]1		14%	
O=C(O)c1cc(Oc2nc3cc(C#Cc4ccccc4)c(Cl)cc3[nH]2)ccc1Cl	7.82		%max [3]: 250%
O=C(O)CCc1nc2cc(Cl)c(Cl)cc2[nH]1	4.44	78%	
O=C(O)c1csc(Sc2nc3cc(Cl)c(Cl)cc3[nH]2)n1	5.59	76%	
Cc1cc2nc(CCC(=O)O)[nH]c2cc1C		19%	
O=C(O)c1ccccc1Sc1nc2cc(Cl)c(Cl)cc2[nH]1	5.09	130%	
O=C(O)c1ccccc1-c1nc2cc(Cl)c(Cl)cc2[nH]1		6%	
Cc1ccc(Oc2nc3cc(-c4ccc(-c5ccn[nH]5)cc4)c(Cl)cc3[nH]2)cc1C(=O)O	7.96		%max [3]: 260%
O=C(O)CCc1nc2cc(Cl)ccc2[nH]1		41%	
Cc1ccc(Oc2nc3cc(-c4ccc5c(ccn5C)c4)c(Cl)cc3[nH]2)cc1C(=O)O	8.70		%max [3]: 340%
O=C(O)CC[S+]([O-])c1nc2cc(Cl)c(Cl)cc2[nH]1 (configuration not stated)		15%	
O=C(O)CCSc1nc2cc(Cl)c(Cl)cc2[nH]1	5.07	130%	
